From ChEMBL document CHEMBL1255417, “Correlation between in vitro activity of posaconazole and in vivo efficacy against Rhizopus oryzae infection in mice” (Antimicrob Agents Chemother, 2010)
≈ marks a conversion by molar mass, not a printed value. Calls of active or inactive are those of the source. No cut-off for these calls is given here.

Key:
[1] = system: Rhizopus arrhizus; assay: Antifungal activity against drug-susceptible Rhizopus oryzae UTHSC 06-89 at 5 ug by disk diffusion assay; format: functional; settings: read-out: DIZ
[2] = system: Rhizopus arrhizus; assay: Antifungal activity against drug-susceptible Rhizopus oryzae UTHSC 06-89 infected in OF1 mouse assessed as increase in mouse survival at 20-30 mg/kg, po bid treated 24 hrs after fungal infection; format: functional, organism-based
[3] = system: Rhizopus arrhizus; assay: Antifungal activity against drug-susceptible Rhizopus oryzae UTHSC 04-278 at 5 ug by disk diffusion assay; format: functional; settings: read-out: DIZ
How it was run: (§1)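 Neo-Sensitabs tablet diffusion on Mueller-Hinton agar, following guidelines for molds; 9 mm tablets containing 5 µg posaconazole; inhibition zone diameter measured in mm; zone breakpoints applied at 24 h.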

[4] = system: Rhizopus arrhizus; assay: Antifungal activity against drug-susceptible Rhizopus oryzae UTHSC 05-197 by broth microdilution method; format: functional
How it was run: (§2)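 CLSI broth microdilution for filamentous fungi (M38-A2); MIC recorded in µg/ml against clinical isolates; breakpoints applied at 24 h.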

[5] = system: Rhizopus arrhizus; assay: Antifungal activity against drug-intermediate Rhizopus oryzae UTHSC 03-285 at 5 ug by disk diffusion assay; format: functional; settings: read-out: DIZ
How it was run: (§3)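 Neo-Sensitabs tablet diffusion on Mueller-Hinton agar, following the guidelines for molds. Tablets were 9 mm in diameter and held 5 µg of drug. The read-out was inhibition zone diameter in mm.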

[6] = system: Rhizopus arrhizus; assay: Antifungal activity against drug-intermediate Rhizopus oryzae infected in OF1 mouse assessed as mouse survival at 30 mg/kg, po bid treated 24 hrs after fungal infection; format: functional
How it was run: (§4)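 Survival model in male OF1 mice, 30 g. Mice were immunosuppressed 1 day before infection with cyclophosphamide 200 mg/kg i.p. plus 5-fluorouracil 150 mg/kg i.v., then infected i.v. via lateral tail vein with 2 × 10^4 CFU in 0.2 ml saline. Oral gavage at 10, 20 or 30 mg/kg BID began 24 h post-challenge for 7 days. Ceftazidime 5 mg/day s.c. was given days 1–7. Groups of 10 were checked daily for 20 days; untreated controls.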

[7] = system: Rhizopus arrhizus; assay: Antifungal activity against drug-susceptible Rhizopus oryzae UTHSC 06-2457 by broth microdilution method; format: functional
How it was run: (§5)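 Posaconazole MIC in ug/ml, determined by broth microdilution following the CLSI guidelines for moulds (M38-A2).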

[8] = system: Rhizopus arrhizus; assay: Antifungal activity against drug-susceptible Rhizopus oryzae UTHSC 05-3111 by broth microdilution method; format: functional; how it was run: as §5
[9] = system: Rhizopus arrhizus; assay: Antifungal activity against drug-susceptible Rhizopus oryzae UTHSC 06-1080 after 24 to 48 hrs; format: functional
How it was run: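 Minimum fungicidal concentration taken from the broth microdilution plates. From each well with complete inhibition (optically clear), 20 ul is plated on potato dextrose agar. Plates are incubated at 35°C for 24 to 48 h. The MFC is the lowest drug concentration giving no growth.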

[10] = system: Rhizopus arrhizus; assay: Antifungal activity against drug-susceptible Rhizopus oryzae UTHSC 03-511 after 24 to 48 hrs; format: functional
How it was run: (§6)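 Minimum fungicidal concentration: 20 µl from each microdilution well showing complete inhibition (optically clear) plated on potato dextrose agar, incubated 35°C for 24 to 48 h; MFC taken as lowest drug concentration giving no growth.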

[11] = system: Rhizopus arrhizus; assay: Antifungal activity against drug-intermediate Rhizopus oryzae UTHSC 05-114 by broth microdilution method; format: functional
How it was run: (§7)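 Broth microdilution MIC in µg/ml, run per the CLSI (formerly NCCLS) guideline for filamentous fungi, M38-A2.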

[12] = system: Rhizopus arrhizus; assay: Antifungal activity against drug-susceptible Rhizopus oryzae UTHSC 06-329 at 5 ug by disk diffusion assay; format: functional; settings: read-out: DIZ
How it was run: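 Neo-Sensitabs tablet diffusion on Mueller-Hinton agar, run per the mould guidelines. Tablets are 9 mm in diameter and carry 5 ug posaconazole. The read-out is the inhibition zone diameter in mm.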

[13] = system: Rhizopus arrhizus; assay: Antifungal activity against drug-susceptible Rhizopus oryzae UTHSC 02-2882 infected in OF1 mouse assessed as reduction in kidney fungal load at 10-30 mg/kg, po bid; format: functional, organism-based
How it was run: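 Tissue burden in immunosuppressed male OF1 mice, using cyclophosphamide 200 mg/kg i.p. plus 5-fluorouracil 150 mg/kg i.v. on day −1. Mice received 2 × 10^4 CFU i.v. by tail vein, then oral gavage at 10, 20 or 30 mg/kg BID from 24 h post-challenge, with ceftazidime cover; untreated controls. Groups of 10 were killed on day 4. Kidneys and brains were homogenized in 2 ml saline, serially diluted 10-fold, plated on PDA and counted after 24 h at 35°C.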

[14] = system: Rhizopus arrhizus; assay: Antifungal activity against drug-susceptible Rhizopus oryzae UTHSC 06-89 by broth microdilution method; format: functional
[15] = system: Rhizopus arrhizus; assay: Antifungal activity against drug-susceptible Rhizopus oryzae UTHSC 04-1241 by broth microdilution method; format: functional; how it was run: as §2
[16] = system: Rhizopus arrhizus; assay: Antifungal activity against drug-susceptible Rhizopus oryzae UTHSC 03-511 by broth microdilution method; format: functional; how it was run: as §2
[17] = system: Rhizopus arrhizus; assay: Antifungal activity against drug-susceptible Rhizopus oryzae UTHSC 03-228 after 24 to 48 hrs; format: functional
[18] = system: Rhizopus arrhizus; assay: Antifungal activity against drug-susceptible Rhizopus oryzae UTHSC 05-1679 by broth microdilution method; format: functional; how it was run: as §2
[19] = system: Rhizopus arrhizus; assay: Antifungal activity against drug-susceptible Rhizopus oryzae UTHSC 06-89 infected in OF1 mouse assessed as reduction in kidney fungal load at 10-30 mg/kg, po bid; format: functional, organism-based
[20] = system: Rhizopus arrhizus; assay: Antifungal activity against drug-susceptible Rhizopus oryzae UTHSC 03-299 by broth microdilution method; format: functional; how it was run: as §2
[21] = system: Rhizopus arrhizus; assay: Antifungal activity against drug-intermediate Rhizopus oryzae UTHSC 07-365 infected in OF1 mouse assessed as increase in mouse survival at 20-30 mg/kg, po bid treated 24 hrs after fungal infection; format: functional, organism-based; how it was run: as §4
[22] = system: Rhizopus arrhizus; assay: Antifungal activity against drug-susceptible Rhizopus oryzae UTHSC 04-1241 after 24 to 48 hrs; format: functional; how it was run: as §6
[23] = system: Rhizopus arrhizus; assay: Antifungal activity against drug-susceptible Rhizopus oryzae UTHSC 412-546 by broth microdilution method; format: functional
[24] = system: Rhizopus arrhizus; assay: Antifungal activity against drug-susceptible Rhizopus oryzae UTHSC 03-1826 at 5 ug by disk diffusion assay; format: functional; settings: read-out: DIZ; how it was run: as §3
[25] = system: Rhizopus arrhizus; assay: Antifungal activity against drug-susceptible Rhizopus oryzae UTHSC 04-1220 after 24 to 48 hrs; format: functional; how it was run: as §6
[26] = system: Rhizopus arrhizus; assay: Antifungal activity against drug-intermediate Rhizopus oryzae UTHSC 04-3109 after 24 to 48 hrs; format: functional
[27] = system: Rhizopus arrhizus; assay: Antifungal activity against drug-susceptible Rhizopus oryzae UTHSC 04-2159 after 24 to 48 hrs; format: functional; how it was run: as §6
[28] = system: Rhizopus arrhizus; assay: Antifungal activity against drug-intermediate Rhizopus oryzae UTHSC 03-3165 at 5 ug by disk diffusion assay; format: functional; settings: read-out: DIZ; how it was run: as §3
[29] = system: Rhizopus arrhizus; assay: Antifungal activity against drug-susceptible Rhizopus oryzae UTHSC 04-443 at 5 ug by disk diffusion assay; format: functional; settings: read-out: DIZ; how it was run: as §1
[30] = system: Rhizopus arrhizus; assay: Antifungal activity against drug-susceptible Rhizopus oryzae UTHSC 04-2459 at 5 ug by disk diffusion assay; format: functional; settings: read-out: DIZ; how it was run: as §1
[31] = system: Rhizopus arrhizus; assay: Antifungal activity against drug-susceptible Rhizopus oryzae UTHSC 02-2882 after 24 to 48 hrs; format: functional
[32] = system: Rhizopus arrhizus; assay: Antifungal activity against drug-intermediate Rhizopus oryzae UTHSC 03-3165 by broth microdilution method; format: functional; how it was run: as §7
[33] = system: Rhizopus arrhizus; assay: Antifungal activity against drug-susceptible Rhizopus oryzae UTHSC 06-329 by broth microdilution method; format: functional; how it was run: as §5
[34] = system: Rhizopus arrhizus; assay: Antifungal activity against drug-susceptible Rhizopus oryzae UTHSC 04-1241 at 5 ug by disk diffusion assay; format: functional; settings: read-out: DIZ; how it was run: as §1
[35] = system: Rhizopus arrhizus; assay: Antifungal activity against drug-susceptible Rhizopus oryzae UTHSC 06-4152 by broth microdilution method; format: functional; how it was run: as §5

CC[C@@H]([C@H](C)O)n1ncn(-c2ccc(N3CCN(c4ccc(OC[C@@H]5CO[C@@](Cn6cncn6)(c6ccc(F)cc6F)C5)cc4)CC3)cc2)c1=O [POSACONAZOLE]
zone of inhibition at 5 µg/disc [1]: 23 mm | Activity [2]: Active | zone of inhibition at 5 µg/disc [3]: 18 mm | MIC [4]: 0.25 µg/mL (≈ 0.357 µM) | zone of inhibition at 5 µg/disc [5]: 15 mm | Activity [6]: 10% | MIC [7]: 1 µg/mL (≈ 1.43 µM) | MIC [8]: 0.25 µg/mL (≈ 0.357 µM) | MFC [9]: > 16 µg/mL | MFC [10]: 1 µg/mL (≈ 1.43 µM) | MIC [11]: 2 µg/mL (≈ 2.85 µM) | zone of inhibition at 5 µg/disc [12]: 20 mm | Activity [13]: Active | MIC [14]: 0.25 µg/mL (≈ 0.357 µM) | MIC [15]: 0.5 µg/mL (≈ 0.713 µM) | MIC [16]: 0.25 µg/mL (≈ 0.357 µM) | MFC [17]: 1 µg/mL (≈ 1.43 µM) | MIC [18]: 0.5 µg/mL (≈ 0.713 µM) | Activity [19]: Active | MIC [20]: 1 µg/mL (≈ 1.43 µM) | Activity [21]: Active | MFC [22]: 0.5 µg/mL (≈ 0.713 µM) | MIC [23]: 1 µg/mL (≈ 1.43 µM) | zone of inhibition at 5 µg/disc [24]: 18 mm | MFC [25]: 1 µg/mL (≈ 1.43 µM) | MFC [26]: > 16 µg/mL | MFC [27]: 1 µg/mL (≈ 1.43 µM) | zone of inhibition at 5 µg/disc [28]: 16 mm | zone of inhibition at 5 µg/disc [29]: 22 mm | zone of inhibition at 5 µg/disc [30]: 18 mm | MFC [31]: 0.5 µg/mL (≈ 0.713 µM) | MIC [32]: 2 µg/mL (≈ 2.85 µM) | MIC [33]: 0.5 µg/mL (≈ 0.713 µM) | zone of inhibition at 5 µg/disc [34]: 22 mm | MIC [35]: 0.25 µg/mL (≈ 0.357 µM)
